The structures appear in SMILES notation. Activity calls are given as the source filed them. No cut-off for these calls is given here.

For data set [1], the species on record is Homo sapiens. The data set can be described thus: Binding affinity to BLC2 i-motif promoter DNA in human VAL BCL2 and MYC translocation-positive cells assessed as downregulation of BCL2 protein levels at 1 to 3 uM after 24 hrs by Western blot analysis. In outline:
(§1)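 Cell lines treated 24 h with compound up to 3 μM, with untreated and DMSO-treated controls. Lysates (20 μg total protein) probed by Western blot for BCL2 or MYC with antibodies at 1:1000; actin as loading control. Blots representative of triplicate experiments.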
On the technique in general: Immunoblotting shows a protein as a band on a membrane.

The species named for data set [2] is Homo sapiens. The data set can be described thus: Binding affinity to BLC2 i-motif promoter DNA in MYC translocation-positive and BCL2 amplification-positive human U2932 cells assessed as downregulation of Bcl2 mRNA levels at 1 to 3 uM after 24 hrs by qPCR method relative to control. A digest of the protocol: (§2)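 DLBCL lines grown in RPMI with 10% FBS (SUDHL4 15% FBS) and penicillin/streptomycin. Cells exposed for 24 h to rising concentrations up to 3 μM; DMSO as vehicle control. Total RNA isolated, target mRNA measured by TaqMan real-time qPCR, normalized to TBP and expressed relative to untreated cells; triplicate experiments, two-tailed t test.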

The subject of data set [3] is U2932. The data set can be described thus: Potentiation of CPA-induced antitumor activity against human U2932 cells xenografted in SCID mouse assessed as tumor growth inhibition at 10 mg/kg, ip for 5 days cotreated with 7.5 mg/kg NSC-338258 measured on day 12 post first treatment (reference value: 67%). Format: functional. A digest of the protocol:
(§3)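 U2932 DLBCL cells (10 × 10^6 in 100 μL sterile saline, viability >91%) injected subcutaneously into left flank of SCID mice (6−8 weeks, immunoglobulin ≤20 μg/mL). Mice pair-matched by tumor volume. Drugs given ip daily for 5 days, CPA 30 mg/kg; controls received all diluents. Tumor volume = a2 × b/2 (a smallest, b largest diameter); n = 5−8; Grubbs' test for outliers.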
In general terms: Xenograft models place foreign cells or tissue in a host animal.

For data set [4], the species on record is Homo sapiens. The data set can be described thus: Binding affinity to BLC2 i-motif promoter DNA in BCL2 translocation-positive human SUDHL4 cells assessed as downregulation of Bcl2 mRNA levels at 1 to 3 uM after 24 hrs by qPCR method. A digest of the protocol: as §2
For orientation: In qPCR the cycle at which signal appears reflects the starting amount.

The species entered for data set [5] is Homo sapiens. The data set can be described thus: Binding affinity to BLC2 i-motif promoter DNA in human U2932 MYC translocation-positive and BCL2 amplification-positive cells assessed as downregulation of BCL2 protein levels at 1 to 3 uM after 24 hrs by Western blot analysis. A digest of the protocol: as §1
Data set [6] is filed under the species Homo sapiens. The data set can be described thus: Stabilization of BCL2 i-motif promoter DNA in BCL2 translocation-positive human SUDHL4 cells assessed as potentiation of CPA-induced apoptosis by measuring increase in caspase-3 activity at 3 uM after 24 hrs in presence of NSC-338258 by AFC based fluorescence assay (reference value: 30%).
Data set [7] concerns Mus musculus. The data set can be described thus: Reduction in Bcl2 mRNA level in tumor of SCID mouse xenografted with human U2932 cells at 10 mg/kg, ip administered for 5 consecutive days cotreated with CPA and NSC-338258 by qPCR method. Format: functional, organism-based. A digest of the protocol:
(§4)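 Tumors from U2932 xenograft SCID mice given ip treatment daily for 5 days were harvested. Total RNA was taken from the same tumor preparations used for protein lysates, and MYC or BCL2 mRNA was quantified by TaqMan qPCR normalized to TBP. Comparisons were made with diluent-treated mice or CPA-only mice.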

Data set [8] relates to U2932. The data set can be described thus: Potentiation of CPA-induced antitumor activity against human U2932 cells xenografted in SCID mouse assessed as tumor growth inhibition at 10 mg/kg, ip for 5 days cotreated with 7.5 mg/kg NSC-338258 measured on day 9 post first treatment (reference value: 50%). The class given is functional. In outline:
as §3

For data set [9], the system named is U2932. The data set can be described thus: Potentiation of CPA-induced antitumor activity against human U2932 cells xenografted in SCID mouse assessed as tumor growth inhibition at 10 mg/kg, ip for 5 days cotreated with 7.5 mg/kg NSC-338258 measured on day 15 post first treatment (reference value: 44%). Format: functional. A digest of the protocol: as §3
Data set [10] concerns U2932. The data set can be described thus: Antitumor activity against human U2932 cells xenografted in SCID mouse assessed as reduction in tumor burden at 10 mg/kg, ip for 5 days cotreated with 5 to 7.5 mg/kg NSC-338258 measured on day 9 to 15 post first treatment.
The test system of data set [11] is Mus musculus. The data set can be described thus: Toxicity in scid mouse xenografted with human U2932 cells assessed as change in body weight at 10 mg/kg, ip administered for 5 consecutive days in presence of CPA. Conditions: in vivo. Format: organism-based. A digest of the protocol:
(§5)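 SCID mice (6−8 weeks, female or male, serum immunoglobulin ≤20 μg/mL by ELISA) implanted subcutaneously in left flank with 10 × 10^6 U2932 cells in 100 μL saline; pair-matched by tumor volume; dosed ip daily for 5 days; controls received all compound diluents; tumor volume a2 × b/2; outliers by Grubbs' test; two-tailed t test with Šidák–Bonferroni correction.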

Data set [12] concerns U2932. The data set can be described thus: Potentiation of CPA-induced antitumor activity against human U2932 cells xenografted in SCID mouse assessed as reduction in tumor burden AUC at 10 mg/kg, ip for 5 days cotreated with 5 to 7.5 mg/kg NSC-338258 measured on day 9 to 15 post first treatment. Format: functional, organism-based. A digest of the protocol:
as §3

In data set [13] the test system is Mus musculus. The data set can be described thus: Reduction in Myc mRNA level in tumor of SCID mouse xenografted with human U2932 cells at 10 mg/kg, ip administered for 5 consecutive days cotreated with CPA and NSC-338258 by qPCR method. The class given is functional, organism-based. A digest of the protocol: as §4
Data set [14] is filed under the species Homo sapiens. The data set can be described thus: Binding affinity to c-myc G-quadruplex DNA in MYC translocation-positive and BCL2 amplification-positive human U2932 cells assessed as downregulation of MYC mRNA levels up to 3 uM after 24 hrs by qPCR method relative to control. A digest of the protocol:
as §2

For data set [15], the species on record is Homo sapiens. The data set can be described thus: Binding affinity to BLC2 i-motif promoter DNA in human SUDHL4 BCL2 translocation-positive cells assessed as downregulation of BCL2 protein levels at 1 to 3 uM after 24 hrs by Western blot analysis. A digest of the protocol:
as §1

The subject of data set [16] is Mus musculus. The data set can be described thus: Toxicity in scid mouse xenografted with human U2932 cells assessed as change in body weight at 10 mg/kg, ip administered for 5 consecutive days in presence of CPA and NSC-338258. The class given is organism-based. The settings on record: in vivo. A digest of the protocol: as §5
The species named for data set [17] is Homo sapiens. The data set can be described thus: Stabilization of BCL2 i-motif promoter DNA in MYC translocation-positive and BCL2 amplification-positive human U2932 cells assessed as potentiation of CPA-induced apoptosis by measuring increase in caspase-3 activity at 3 uM after 24 hrs in presence of NSC-338258 by AFC based fluorescence assay (reference value: 30%).

For data set [18], the species on record is Homo sapiens. The data set can be described thus: Binding affinity to c-myc G-quadruplex DNA in human HT cells assessed as downregulation of MYC protein levels up to 3 uM after 24 hrs by Western blot analysis. Format: cell-based. In outline: as §1
The next data set deals with HT. The data set can be described thus: Down regulation of BLC2 mRNA level in human HT cells up to 3 uM after 24 hrs by qPCR method. Format: functional, cell-based. In outline:
as §2

The species named for data set [19] is Homo sapiens. The data set can be described thus: Binding affinity to BLC2 i-motif promoter DNA in BCL2 and MYC translocation-positive human VAL cells assessed as downregulation of Bcl2 mRNA levels at 1 to 3 uM after 24 hrs by qPCR method relative to control. A digest of the protocol:
as §2

Data set [20] is filed under the species Homo sapiens. The data set can be described thus: Binding affinity to c-myc G-quadruplex DNA in BCL2 translocation-positive human SUDHL4 cells assessed as downregulation of MYC mRNA levels up to 3 uM after 24 hrs by qPCR method relative to control. A digest of the protocol: as §2
Data set [21] is filed under the species Homo sapiens. The data set can be described thus: Stabilization of BCL2 i-motif promoter DNA in BCL2 and MYC translocation-positive human VAL cells assessed as potentiation of CPA-induced cytotoxicity by measuring fold reduction in CPA IC50 at 2 to 3 uM after 96 hrs by MTS assay. A digest of the protocol:
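MTS viability assay. 100 000 cells incubated 96 h with increasing CPA alone or with ligand (1−3 μM). Viability expressed relative to untreated cells. CPA IC50 fitted by Boltzmann sigmoidal equation with variable slope, and fold change in IC50 taken from the fitted values.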

For data set [22], the species on record is Homo sapiens. The data set can be described thus: Stabilization of BCL2 i-motif promoter DNA in BCL2 and MYC translocation-positive human VAL cells assessed as potentiation of CPA-induced apoptosis by measuring increase in caspase-3 activity at 3 uM after 24 hrs in presence of NSC-338258 by AFC based fluorescence assay (reference value: 30%).

As to `COc1ccc2c(c1)CN([C@@H](C)[C@H]1CC[C@H]3[C@@H]4CC[C@H]5C[C@@H](O)CC[C@]5(C)[C@H]4CC[C@]13C)CO2`, the outcome in the data set listed under Homo sapiens [1], in the data set filed under Homo sapiens [5], in the data set on Mus musculus [7], in the data set on U2932 [12], in the data set on Mus musculus [13] and in the data set filed under Homo sapiens [15] was Active. Besides, the Activity is 11 to 37% in the data set filed under Homo sapiens [2]; 11 to 37% in the data set filed under Homo sapiens [4]; 100% in the data set filed under Homo sapiens [6]; “Non-Toxic” in the data set with Mus musculus [11]; “Non-Toxic” in the data set with Mus musculus [16]; 100% in the data set listed under Homo sapiens [17]. Besides, the values for the Activity in the data set listed under Homo sapiens [19] and in the data set filed under Homo sapiens [22] were 11 to 37% and 100%, respectively. Moreover, the TGI with U2932 [3] amounted to 46%; in the data set with U2932 [8], 50%; with U2932 [9], 37%. Further, the outcome in the data set with U2932 [10], in the data set listed under Homo sapiens [14], in the data set filed under Homo sapiens [18], with HT and in the data set filed under Homo sapiens [20] was inactive. The fold change (FC) in the data set filed under Homo sapiens [21] came out at 1.7.

For orientation: TGI means the reduction of tumour growth relative to the control group.

Values taken from ChEMBL document CHEMBL4038303, “Simultaneous Drug Targeting of the Promoter MYC G-Quadruplex and BCL2 i-Motif in Diffuse Large B-Cell Lymphoma Delays Tumor Growth” (J Med Chem, 2017).
